In ChEMBL document CHEMBL5356993, “Novel pyrazolo[3,4-d]pyrimidine derivatives: design, synthesis, anticancer evaluation, VEGFR-2 inhibition, and antiangiogenic activity” (RSC Med Chem, 2023):

What was measured:
Type in all cases: functional
Settings in all cases: read-out: GI
[1] = system: M14; experiment: Antiproliferative activity against human M14 cells assessed as cell growth inhibition at 10 uM incubated for 48 hrs by SRB assay relative to control
How it was run: (§1)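 Cells plated in 96-well plates at […] cells/well and preincubated 24 h at 37 °C, 5% CO2. Time-zero plates were TCA-fixed. Compound was diluted in medium with 50 µg/mL gentamicin and cells exposed for 48 h. Adherent cells fixed with 10% final TCA; suspension cells with 16% final TCA. Plates stained with 0.4% SRB in 1% acetic acid, dye solubilized in 10 mM Trizma, absorbance read at 515 nm. Percent growth calculated against time-zero and control.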

[2] = system: UACC-257; experiment: Antiproliferative activity against human UACC-257 cells assessed as cell growth inhibition at 10 uM incubated for 48 hrs by SRB assay relative to control
How it was run: (§2)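 Cells pre-incubated 24 h at 37°C, 5% CO2, then exposed to compound (DMSO stock diluted in medium with 50 µg/mL gentamicin) for 48 h. Adherent cells fixed with cold TCA (final 10%, 60 min, 4°C); suspension cells fixed with 16% TCA final. Stained with 0.4% SRB in 1% acetic acid for 10 min, dye solubilized in 10 mM Trizma base, absorbance read at 515 nm. Growth calculated against time-zero and untreated control plates.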

[3] = system: MDA-MB-435; experiment: Antiproliferative activity against human MDA-MB-435 cells assessed as cell growth inhibition at 10 uM incubated for 48 hrs by SRB assay relative to control
[4] = system: HT-29; experiment: Antiproliferative activity against human HT-29 cells assessed as cell growth inhibition at 10 uM incubated for 48 hrs by SRB assay relative to control; how it was run: as §1
[5] = system: HCC 2998; experiment: Antiproliferative activity against human HCC 2998 cells assessed as cell growth inhibition at 10 uM incubated for 48 hrs by SRB assay relative to control
[6] = system: HOP-62; experiment: Antiproliferative activity against human HOP-62 cells assessed as cell growth inhibition at 10 uM incubated for 48 hrs by SRB assay relative to control
[7] = system: HCT-15; experiment: Antiproliferative activity against human HCT-15 cells assessed as cell growth inhibition at 10 uM incubated for 48 hrs by SRB assay relative to control
[8] = system: RPMI-8226; experiment: Antiproliferative activity against human RPMI-8226 cells assessed as cell growth inhibition at 10 uM incubated for 48 hrs by SRB assay relative to control
[9] = system: SF-268; experiment: Antiproliferative activity against human SF-268 cells assessed as cell growth inhibition at 10 uM incubated for 48 hrs by SRB assay relative to control
[10] = system: RXF 393; experiment: Antiproliferative activity against human RXF 393 cells assessed as cell growth inhibition at 10 uM incubated for 48 hrs by SRB assay relative to control; how it was run: as §1
[11] = system: NCI-H322M; experiment: Antiproliferative activity against human NCI-H322M cells assessed as cell growth inhibition at 10 uM incubated for 48 hrs by SRB assay relative to control
[12] = system: MCF7; experiment: Antiproliferative activity against human MCF7 cells assessed as cell growth inhibition at 10 uM incubated for 48 hrs by SRB assay relative to control
[13] = system: HOP-92; experiment: Antiproliferative activity against human HOP-92 cells assessed as cell growth inhibition at 10 uM incubated for 48 hrs by SRB assay relative to control; how it was run: as §1
[14] = system: NCI-H522; experiment: Antiproliferative activity against human NCI-H522 cells assessed as cell growth inhibition at 10 uM incubated for 48 hrs by SRB assay relative to control; how it was run: as §1
[15] = system: A498; experiment: Antiproliferative activity against human A498 cells assessed as cell growth inhibition at 10 uM incubated for 48 hrs by SRB assay relative to control; how it was run: as §1
[16] = system: NCI/ADR-RES; experiment: Antiproliferative activity against human NCI-ADR-RES cells assessed as cell growth inhibition at 10 uM incubated for 48 hrs by SRB assay relative to control
[17] = system: OVCAR-3; experiment: Antiproliferative activity against human OVCAR-3 cells assessed as cell growth inhibition at 10 uM incubated for 48 hrs by SRB assay relative to control; how it was run: as §1
[18] = system: NCI-H460; experiment: Antiproliferative activity against human NCI-H460 cells assessed as cell growth inhibition at 10 uM incubated for 48 hrs by SRB assay relative to control
[19] = system: SNB-75; experiment: Antiproliferative activity against human SNB-75 cells assessed as cell growth inhibition at 10 uM incubated for 48 hrs by SRB assay relative to control; how it was run: as §2
[20] = system: CAKI-1; experiment: Antiproliferative activity against human CAKI-1 cells assessed as cell growth inhibition at 10 uM incubated for 48 hrs by SRB assay relative to control
[21] = system: NCI-H226; experiment: Antiproliferative activity against human NCI-H226 cells assessed as cell growth inhibition at 10 uM incubated for 48 hrs by SRB assay relative to control; how it was run: as §1
[22] = system: Hs-578T; experiment: Antiproliferative activity against human Hs-578T cells assessed as cell growth inhibition at 10 uM incubated for 48 hrs by SRB assay relative to control; how it was run: as §1
[23] = system: BT-549; experiment: Antiproliferative activity against human BT-549 cells assessed as cell growth inhibition at 10 uM incubated for 48 hrs by SRB assay relative to control
[24] = system: DU-145; experiment: Antiproliferative activity against human DU-145 cells assessed as cell growth inhibition at 10 uM incubated for 48 hrs by SRB assay relative to control
[25] = system: LOX IMVI; experiment: Antiproliferative activity against human LOX IMVI cells assessed as cell growth inhibition at 10 uM incubated for 48 hrs by SRB assay relative to control
[26] = system: 786-0; experiment: Antiproliferative activity against human 786-0 cells assessed as cell growth inhibition at 10 uM incubated for 48 hrs by SRB assay relative to control
[27] = system: CCRF-CEM; experiment: Antiproliferative activity against human CCRF-CEM cells assessed as cell growth inhibition at 10 uM incubated for 48 hrs by SRB assay relative to control; how it was run: as §1
[28] = system: TK-10; experiment: Antiproliferative activity against human TK-10 cells assessed as cell growth inhibition at 10 uM incubated for 48 hrs by SRB assay relative to control; how it was run: as §2
[29] = system: SF-539; experiment: Antiproliferative activity against human SF-539 cells assessed as cell growth inhibition at 10 uM incubated for 48 hrs by SRB assay relative to control; how it was run: as §1
[30] = system: SF-295; experiment: Antiproliferative activity against human SF-295 cells assessed as cell growth inhibition at 10 uM incubated for 48 hrs by SRB assay relative to control; how it was run: as §1
[31] = system: PC-3; experiment: Antiproliferative activity against human PC-3 cells assessed as cell growth inhibition at 10 uM incubated for 48 hrs by SRB assay relative to control
[32] = system: SN12C; experiment: Antiproliferative activity against human SN12C cells assessed as cell growth inhibition at 10 uM incubated for 48 hrs by SRB assay relative to control
[33] = system: SK-MEL-2; experiment: Antiproliferative activity against human SK-MEL-2 cells assessed as cell growth inhibition at 10 uM incubated for 48 hrs by SRB assay relative to control; how it was run: as §1
[34] = system: OVCAR-5; experiment: Antiproliferative activity against human OVCAR-5 cells assessed as cell growth inhibition at 10 uM incubated for 48 hrs by SRB assay relative to control; how it was run: as §1

SMILES	inhibition of growth at 10 µM [1]	inhibition of growth at 10 µM [2]	inhibition of growth at 10 µM [3]	inhibition of growth at 10 µM [4]	inhibition of growth at 10 µM [5]	inhibition of growth at 10 µM [6]	inhibition of growth at 10 µM [7]	inhibition of growth at 10 µM [8]	inhibition of growth at 10 µM [9]	inhibition of growth at 10 µM [10]	inhibition of growth at 10 µM [11]	inhibition of growth at 10 µM [12]	inhibition of growth at 10 µM [13]	inhibition of growth at 10 µM [14]	inhibition of growth at 10 µM [15]	inhibition of growth at 10 µM [16]	inhibition of growth at 10 µM [17]	inhibition of growth at 10 µM [18]	inhibition of growth at 10 µM [19]	inhibition of growth at 10 µM [20]	also measured
Cc1ccc(C(=O)Nc2ccc(-n3c(C)nc4c(cnn4-c4ccccc4)c3=O)cc2)cc1	26.8%	58%	29.4%	28.8%	< 15%	21.2%	24.6%	41.6%	< 15%	< 15%	< 15%	52.2%	< 15%	28.8%	< 15%	47.3%	< 15%	24.6%	17.2%	27.6%	inhibition of growth at 10 µM [21]: 45.2%; inhibition of growth at 10 µM [22]: 15.2%; inhibition of growth at 10 µM [23]: 40.8%; inhibition of growth at 10 µM [24]: 15.1%; inhibition of growth at 10 µM [25]: 32.8%; inhibition of growth at 10 µM [26]: < 15%; inhibition of growth at 10 µM [27]: 53.7%; inhibition of growth at 10 µM [28]: 17.7%; inhibition of growth at 10 µM [29]: 18.6%; inhibition of growth at 10 µM [30]: 49.4%; inhibition of growth at 10 µM [31]: 28.4%; inhibition of growth at 10 µM [32]: 26.7%; inhibition of growth at 10 µM [33]: 21.7%; inhibition of growth at 10 µM [34]: < 15%
Cc1nc2c(cnn2-c2ccccc2)c(=O)n1-c1ccc(NC(=O)c2ccco2)cc1	< 15%	< 15%	< 15%	< 15%	< 15%	< 15%	< 15%	26.1%	< 15%	< 15%	< 15%	23.4%	< 15%	< 15%	< 15%	< 15%	< 15%	< 15%	< 15%	< 15%	inhibition of growth at 10 µM [21]: < 15%; inhibition of growth at 10 µM [22]: < 15%; inhibition of growth at 10 µM [23]: < 15%; inhibition of growth at 10 µM [24]: < 15%; inhibition of growth at 10 µM [25]: < 15%; inhibition of growth at 10 µM [26]: < 15%; inhibition of growth at 10 µM [27]: 23.6%; inhibition of growth at 10 µM [28]: < 15%; inhibition of growth at 10 µM [29]: < 15%; inhibition of growth at 10 µM [30]: 15.3%; inhibition of growth at 10 µM [31]: < 15%; inhibition of growth at 10 µM [32]: < 15%; inhibition of growth at 10 µM [33]: < 15%; inhibition of growth at 10 µM [34]: < 15%
Cc1nc2c(cnn2-c2ccccc2)c(=O)n1-c1ccc(NC(=O)c2ccc(F)cc2)cc1	37.1%	68.2%	46.2%	36.5%	20.1%	35.4%	33.9%	64.8%	< 15%	20.9%	< 15%	64.2%	< 15%	36.1%	< 15%	57.2%	< 15%	45.6%	35.5%	34.3%	inhibition of growth at 10 µM [21]: 43.8%; inhibition of growth at 10 µM [22]: 21.3%; inhibition of growth at 10 µM [23]: 54%; inhibition of growth at 10 µM [24]: 19.3%; inhibition of growth at 10 µM [25]: 38.2%; inhibition of growth at 10 µM [26]: 17.5%; inhibition of growth at 10 µM [27]: 65.2%; inhibition of growth at 10 µM [28]: 29%; inhibition of growth at 10 µM [29]: < 15%; inhibition of growth at 10 µM [30]: 60.4%; inhibition of growth at 10 µM [31]: 46.9%; inhibition of growth at 10 µM [32]: 25.6%; inhibition of growth at 10 µM [33]: 22.1%; inhibition of growth at 10 µM [34]: < 15%
CC(=O)Nc1ccc(-n2c(C)nc3c(cnn3-c3ccccc3)c2=O)cc1	< 15%	41.7%	21.1%	< 15%	< 15%	< 15%	15.1%	47.5%	< 15%	< 15%	< 15%	44.4%	17%	25%	16.1%	< 15%	< 15%	< 15%	< 15%	31.1%	inhibition of growth at 10 µM [21]: 33.5%; inhibition of growth at 10 µM [22]: < 15%; inhibition of growth at 10 µM [23]: 48%; inhibition of growth at 10 µM [24]: 17.8%; inhibition of growth at 10 µM [25]: 21.1%; inhibition of growth at 10 µM [26]: < 15%; inhibition of growth at 10 µM [27]: 30.8%; inhibition of growth at 10 µM [28]: 20.4%; inhibition of growth at 10 µM [29]: 18.9%; inhibition of growth at 10 µM [30]: 36.5%; inhibition of growth at 10 µM [31]: 30.3%; inhibition of growth at 10 µM [32]: 26.1%; inhibition of growth at 10 µM [33]: 24.3%; inhibition of growth at 10 µM [34]: < 15%
